Active and inactive are the calls of the source. The rule behind the calls is not given here.
Key:
[1] = biological target: T1, 5-hydroxytryptamine receptor 2C (Homo sapiens) (UniProt P28335); experiment: Agonist activity at human 5-HT2C-INI receptor isoform expressed in Flp-IN HEK293 cells assessed as induction of Gq-mediated calcium flux up to 10 uM measured every second for 5 mins by Fluo-4 dye based FLIPR assay; assay type: functional, cell-based
T1 sequence (whole entry): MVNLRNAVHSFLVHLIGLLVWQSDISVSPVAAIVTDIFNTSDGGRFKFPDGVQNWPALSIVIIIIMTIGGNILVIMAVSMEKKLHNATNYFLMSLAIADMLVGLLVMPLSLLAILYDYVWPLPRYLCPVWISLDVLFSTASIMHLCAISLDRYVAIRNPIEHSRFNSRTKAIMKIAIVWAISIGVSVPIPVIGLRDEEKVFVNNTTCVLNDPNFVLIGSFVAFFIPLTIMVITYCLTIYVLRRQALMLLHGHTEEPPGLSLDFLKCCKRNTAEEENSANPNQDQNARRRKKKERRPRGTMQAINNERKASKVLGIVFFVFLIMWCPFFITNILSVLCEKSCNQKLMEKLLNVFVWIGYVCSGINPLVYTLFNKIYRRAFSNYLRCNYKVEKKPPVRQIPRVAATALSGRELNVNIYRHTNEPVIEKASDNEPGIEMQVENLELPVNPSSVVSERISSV

[2] = biological target: T2, 5-hydroxytryptamine receptor 2B (Homo sapiens, UniProt P41595); experiment: Agonist activity at human 5-HT2B receptor expressed in Flp-IN HEK293 cells assessed as induction of calcium flux up to 10 uM measured every second for 5 mins by Fluo-4 dye based FLIPR assay; assay type: cell-based; conditions: hek293, 5 min
T2 sequence (P41595 whole entry): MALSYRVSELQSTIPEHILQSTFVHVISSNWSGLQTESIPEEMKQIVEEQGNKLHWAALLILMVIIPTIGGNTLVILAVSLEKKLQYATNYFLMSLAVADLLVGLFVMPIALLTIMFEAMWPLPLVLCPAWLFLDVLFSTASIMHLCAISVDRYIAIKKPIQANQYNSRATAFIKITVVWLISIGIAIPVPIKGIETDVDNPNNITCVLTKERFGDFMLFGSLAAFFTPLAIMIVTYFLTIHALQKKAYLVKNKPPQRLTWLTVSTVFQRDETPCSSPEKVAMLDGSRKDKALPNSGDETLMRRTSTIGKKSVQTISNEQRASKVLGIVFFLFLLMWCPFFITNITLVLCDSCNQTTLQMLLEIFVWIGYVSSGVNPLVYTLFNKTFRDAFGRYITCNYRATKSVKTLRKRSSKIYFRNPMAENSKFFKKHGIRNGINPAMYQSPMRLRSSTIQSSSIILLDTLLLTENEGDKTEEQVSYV

[3] = biological target: T3, 5-hydroxytryptamine receptor 2A (Homo sapiens, UniProt P28223); experiment: Agonist activity at human 5-HT2A receptor expressed in Flp-IN HEK293 cells assessed as induction of calcium flux up to 10 uM measured every second for 5 mins by Fluo-4 dye based FLIPR assay; assay type: cell-based; conditions: hek293, 5 min
T3 sequence (P28223 whole entry, canonical isoform): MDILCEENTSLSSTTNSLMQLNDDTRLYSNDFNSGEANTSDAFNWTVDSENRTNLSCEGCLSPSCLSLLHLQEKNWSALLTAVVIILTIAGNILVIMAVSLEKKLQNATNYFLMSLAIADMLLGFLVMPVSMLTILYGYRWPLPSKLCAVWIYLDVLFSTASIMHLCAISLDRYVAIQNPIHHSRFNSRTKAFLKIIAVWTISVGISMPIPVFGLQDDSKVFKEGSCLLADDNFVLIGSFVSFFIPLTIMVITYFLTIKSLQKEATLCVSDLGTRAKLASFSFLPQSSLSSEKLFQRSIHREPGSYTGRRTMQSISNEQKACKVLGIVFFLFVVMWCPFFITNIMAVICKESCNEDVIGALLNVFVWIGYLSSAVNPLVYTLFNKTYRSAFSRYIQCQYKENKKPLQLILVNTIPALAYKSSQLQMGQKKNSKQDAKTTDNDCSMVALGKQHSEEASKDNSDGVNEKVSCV

[4] = biological target: T4, 5-hydroxytryptamine receptor 2C (Homo sapiens, UniProt P28335); experiment: Agonist activity at human 5-HT2C-INI receptor isoform expressed in Flp-IN HEK293 cells assessed as induction of Gq-mediated calcium flux measured every second for 5 mins by Fluo-4 dye based FLIPR assay; assay type: functional, cell-based
T4 sequence (P28335 whole entry): T1 sequence (whole entry)

[5] = biological target: T2, 5-hydroxytryptamine receptor 2B; experiment: Agonist activity at human 5-HT2B receptor expressed in Flp-IN HEK293 cells assessed as induction of calcium flux measured every second for 5 mins by Fluo-4 dye based FLIPR assay; assay type: cell-based
[6] = biological target: T3, 5-hydroxytryptamine receptor 2A; experiment: Agonist activity at human 5-HT2A receptor expressed in Flp-IN HEK293 cells assessed as induction of calcium flux measured every second for 5 mins by Fluo-4 dye based FLIPR assay; assay type: cell-based
[7] = biological target: T1, 5-hydroxytryptamine receptor 2C (Homo sapiens); experiment: Agonist activity at human 5-HT2C-INI receptor isoform expressed in Flp-IN HEK293 cells assessed as induction of Gq-mediated calcium flux measured every second for 5 mins by Fluo-4 dye based FLIPR assay relative to serotonin; assay type: functional, cell-based
5-HT2B receptor = 5-HT2B receptor (Homo sapiens, UniProt P41595); experiment: Agonist activity at human 5-HT2B receptor expressed in Flp-IN HEK293 cells assessed as induction of calcium flux measured every second for 5 mins by Fluo-4 dye based FLIPR assay relative to serotonin; assay type: cell-based; conditions: Flp-IN HEK293 cells expressing human 5-HT2B receptor
5-HT2B receptor, sequence (P41595 whole entry): as the sequence (P41595 whole entry) above

5-HT2A receptor = 5-HT2A receptor (Homo sapiens, UniProt P28223); experiment: Agonist activity at human 5-HT2A receptor expressed in Flp-IN HEK293 cells assessed as induction of calcium flux measured every second for 5 mins by Fluo-4 dye based FLIPR assay relative to serotonin; assay type: cell-based; conditions: Flp-IN HEK293 cells expressing human 5-HT2A receptor
5-HT2A receptor, sequence (P28223 whole entry): as the sequence (P28223 whole entry, canonical isoform) above

Homo sapiens = species: Homo sapiens; experiment: Selectivity ratio of EC50 for human 5HT2B receptor to EC50 for human 5HT2C-INI receptor
[8] = biological target: T4, 5-hydroxytryptamine receptor 2C; experiment: Agonist activity at tTA containing TEV cleavage site-fused 5-HT2C-INI receptor isoform (unknown origin) expressed in TEV-fused beta-arrestin2 expressing HEK cells assessed as induction of beta-arrestin2 recruitment after 20 hrs by Tango assay; assay type: cell-based
[9] = biological target: T1, 5-hydroxytryptamine receptor 2C (Homo sapiens); experiment: Ratio of Emax to EC50 for human 5-HT2C-INI receptor isoform expressed in Flp-IN HEK293 cells; assay type: cell-based
[10] = biological target: T1, 5-hydroxytryptamine receptor 2C (Homo sapiens); experiment: Ratio of Emax to EC50 for tTA containing TEV cleavage site-fused 5-HT2C-INI receptor isoform (unknown origin) expressed in TEV-fused beta-arrestin2 expressing HEK cells assessed as induction of beta-arrestin2 recruitment activity; assay type: cell-based
[11] = biological target: T1, 5-hydroxytryptamine receptor 2C (Homo sapiens); experiment: Agonist activity at tTA containing TEV cleavage site-fused 5-HT2C-INI receptor isoform (unknown origin) expressed in TEV-fused beta-arrestin2 expressing HEK cells assessed as induction of beta-arrestin2 recruitment after 20 hrs by Tango assay relative to serotonin; assay type: cell-based
Procedure, shortened: (§1)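 HTLA cells (HEK cells with TEV-fused β-arrestin-2 and tTA-driven luciferase) transfected with tTA-fused 5-HT2C-INI receptor carrying a TEV site. Luminescence read after 20 min lysis at room temperature. Normalized to % 5-HT and fitted sigmoidally. NA means no activity up to 10 μM. Mean of n = 3.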

[12] = biological target: T1, 5-hydroxytryptamine receptor 2C (Homo sapiens); experiment: Agonist activity at tTA containing TEV cleavage site-fused 5-HT2C-INI receptor isoform (unknown origin) expressed in TEV-fused beta-arrestin2 expressing HEK cells assessed as induction of beta-arrestin2 recruitment up to 10 uM after 20 hrs by Tango assay; assay type: cell-based; procedure, shortened: as §1

SMILES	Activity [2]	EC50 ([4]; read-out: EC50) [nM]	EC50 [6] [nM]	Emax [7] [%]	Emax at 5 min (5-HT2B receptor) [%]	Emax at 5 min (5-HT2A receptor) [%]	also measured
CNC[C@H]1C[C@@H]1c1cc(F)ccc1OCCF.Cl	Not Active						Activity [1]: inactive; Activity [3]: Not Active
COc1ccc(F)cc1C1CC1CNCc1cccnc1OC (racemic)		433	1290	65	32	66	EC50 [5]: 274 nM
COc1cscc1CNCC1CC1c1cc(F)ccc1OC.Cl (racemic)	Not Active	228	145	65		89	
COc1ccc(F)cc1C1CC1CNCc1ccsc1OC.Cl (racemic)	Not Active	556	463	65		100	
COc1ccc(F)cc1C1CC1CNCc1ccccc1C(N)=O (racemic)		409	1310	31	82	67	EC50 [5]: 335 nM
COc1cccc(CNC[C@H]2C[C@@H]2c2cc(F)ccc2OC)c1.Cl	Not Active	231	3700	83		70	
COc1ccc(F)cc1[C@@H]1C[C@H]1CNCc1cccs1.Cl	Not Active	308	674	81		59	
C=CCOc1ccc(F)cc1[C@H]1C[C@@H]1CNC.Cl	Not Active	13	284	15		19	
COc1cccc(CNC[C@@H]2C[C@H]2c2cc(F)ccc2OC)c1.Cl	Not Active	2600	6840	85		97	
COc1ccc(F)cc1C1CC1CNCc1ccccc1O.Cl (racemic)	Not Active	304	77	63		76	
COc1ccc(F)cc1C1CC1CNCc1ccccc1OCCF (racemic)		28	398	16	11	80	EC50 [5]: 56 nM; Ratio EC50 (Homo sapiens): 2
COc1ccc(F)cc1C1CC1CNCc1cccc2ccsc12 (racemic)		777	2220	94	79	70	EC50 [5]: 807 nM
COc1ccc(F)cc1C1CC1CNCC1CCCCC1.Cl (racemic)	Not Active	95		15			Activity [3]: Not Active
COc1ccc(F)cc1[C@@H]1C[C@H]1CNCc1ccccc1F.Cl	Not Active	1640	1880	90		78	
COc1ccccc1CN(C)CC1CC1c1cc(F)ccc1OC.Cl (racemic)	Not Active	670	2540	49		24	
COc1ccc(F)cc1C1CC1CNCC1CC1.Cl (racemic)	Not Active		4260			43	Activity [1]: inactive
COc1ccc(CNC[C@@H]2C[C@H]2c2cc(F)ccc2OC)cc1.Cl	Not Active						Activity [1]: inactive; Activity [3]: Not Active

SMILES	Activity [2]	EC50 ([4]; read-out: EC50) [nM]	EC50 [6] [nM]	Emax [7] [%]	Emax at 5 min (5-HT2B receptor) [%]	Emax at 5 min (5-HT2A receptor) [%]	also measured
C=CCOc1ccc(F)cc1[C@H]1C[C@@H]1CNCc1ccccc1OC		9.2	28	97	28	80	EC50 ([4]; read-out: pEC50 (converted)): 8.91 nM; EC50 [5]: 113 nM; EC50 [8]: 22.7 nM; log(ratio) [9]: 8.02; log(ratio) [10]: 7.39; Emax [11]: 56%
COc1ccc(F)cc1[C@@H]1C[C@H]1CNCc1ccccc1Cl.Cl	Not Active	1860	2990	72			
COc1ccc(F)cc1C1CC1CNC1CC1 (racemic)		399	1090	70	14	69	EC50 [5]: 641 nM
COc1ccc(F)cc1C1CC1CNCc1cccc2cccnc12 (racemic)		530	460	84	73	69	EC50 [5]: 87 nM
COc1ccc(F)cc1C1CC1CNCc1cccc2cc[nH]c12.Cl (racemic)	Not Active						Activity [1]: inactive; Activity [3]: Not Active
CNC[C@H]1C[C@@H]1c1cc(F)ccc1OC		23	271	71	54	79	EC50 [5]: 89 nM; Activity [12]: inactive; log(ratio) [9]: 7.49
COc1ccc(CNC[C@H]2C[C@@H]2c2cc(F)ccc2OC)cc1.Cl	Not Active	1200		71			Activity [3]: Not Active
COc1ccc(F)cc1C1CC1CNCc1ccccc1C#N (racemic)		245	721	30	82	63	EC50 [5]: 238 nM
COc1ccc(F)cc1[C@H]1C[C@@H]1CNCc1ccccc1F.Cl	Not Active	502	1880	78		63	
COc1ccccc1CCNCC1CC1c1cc(F)ccc1OC (racemic)			307			59	
COc1ccc(F)cc1C1CC1CNCc1sccc1OC.Cl (racemic)	Not Active	121	148	66		102	
COc1ccc(F)cc1[C@H]1C[C@@H]1CNCc1ccccc1Cl.Cl	Not Active	529	3530	94		64	
COc1ccccc1CNC[C@H]1C[C@@H]1c1cc(F)ccc1OCCF				93	22	78	Emax [11]: 54%
COc1ccc(F)cc1C1CC1CNC1(c2ccccc2OC)CC1.Cl (racemic)	Not Active	874	655	77		102	
COc1ccccc1C(C)NCC1CC1c1cc(F)ccc1OC.Cl (racemic)	Not Active	2550	238	81		106	
COc1ccc(F)cc1[C@H]1C[C@@H]1CNCc1cccs1.Cl	Not Active	120	438	60		34	Activity [12]: inactive; log(ratio) [9]: 6.7
COc1ccccc1CNC[C@@H]1C[C@H]1c1cc(F)ccc1OC				104	72	94	EC50 [5]: 570 nM

Source: ChEMBL document CHEMBL4011649 (J Med Chem, 2017)
